Bioassay records (PubChem BioAssay)
RORA act – activates the human nuclear receptor RORA | AID 560 | hit rate 1.5% among 65,000 | CHO-K1 Gal4-RORA LBD luciferase reporter, luminescence; percent increase over mock-subtracted basal signal | activation, % at 10 µM | P35398;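 active = activation above the mean of all tested compounds plus 3 SD, cut at about 49% in these data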;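 also: 0% = DMSO-treated RORA cells and 100% = added signal equal to DMSO minus mock-transfected cells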
SF-1 act – activates the human nuclear receptor SF-1. CHO-K1 Gal4-SF-1 LBD luciferase reporter; % increase over DMSO SF-1-specific signal. activation, % at 10 µM. hit rate 1.9% among 65,000. AID 522;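 active = activation above the mean activation of all tested compounds plus 3 SD, cut at about 50% in these data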
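System: CHO-K1 cells with Gal4–hSF-1 LBD chimera plus Gal4-driven luciferase; quantity: 4,000 CHO-K1 cells per well; compound: one dose, 10 µM compound, 1% DMSO; times: 20 h compound treatment, 37 °C; measured by: SteadyLite luciferase luminescence; read-out: percent activation versus DMSO; benchmarks: DMSO and mock-transfected background; replicates: one test per compound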
Htt clearance – mutant huntingtin protein clearance. HeLa Exon1htt(103Q)mCFP, aggregate imaging; zero = plate's median compound well. inhibition, % at 1.5 µM. hit rate 0.42% among 47,000;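 active = inhibition of aggregate fluorescence above about 70%, also judged a hit by eye on the cell image, limit read from the data, passing the limit was not always enough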;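 also: cells exposed to compound for three days before fixation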
D1 mod – allosteric modulators of human D1 dopamine receptor; hit rate 5.9% among 58,000; HEK293 D1, CRE-luciferase, dopamine EC30 potentiation; actives deviate in either direction; B-score at 10 µM; P21728;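 active = luminescence count or its row- and column-corrected plate score outside the 99.7% band of the plate's sample wells, on either side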
Target sequence (P21728 whole entry, looked up): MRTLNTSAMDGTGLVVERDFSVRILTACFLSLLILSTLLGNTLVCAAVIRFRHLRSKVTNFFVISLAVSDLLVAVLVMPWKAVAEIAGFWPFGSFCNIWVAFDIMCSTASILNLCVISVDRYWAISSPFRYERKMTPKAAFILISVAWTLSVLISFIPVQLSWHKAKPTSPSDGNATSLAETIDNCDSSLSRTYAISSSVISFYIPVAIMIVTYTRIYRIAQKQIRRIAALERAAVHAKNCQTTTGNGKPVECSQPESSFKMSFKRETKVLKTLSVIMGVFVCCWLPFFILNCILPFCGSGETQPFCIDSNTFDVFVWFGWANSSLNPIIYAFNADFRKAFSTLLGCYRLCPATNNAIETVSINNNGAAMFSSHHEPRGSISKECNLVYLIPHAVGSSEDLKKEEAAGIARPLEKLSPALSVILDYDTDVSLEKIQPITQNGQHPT
M1 antagonist – M1 muscarinic receptor (rat) antagonism | P08482 | B-score at 10 µM | AID 628 | hit rate 3.4% among 64,000 | CHO-M1 cells, Fluo-4 calcium, ACh EC80 antagonist mode; hits give low values;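 active = calcium fluorescence response, raw or row-and-column corrected B-score, differing from the plate sample mean either way at a set confidence level, mostly lower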
M1 ag – agonists of M1 muscarinic receptor. CHO-M1 cells, Fluo-4 calcium fluorescence, agonist mode; hits give high values. B-score at 10 µM. hit rate 3% among 64,000;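 active = fluorescence rise, raw or as B-score row- and column-corrected plate score, outside the 99.7% band of its plate's samples, either direction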
M1 antag conf – confirmation of rat M1 muscarinic receptor antagonists; shares compounds with M1 antagonist; CHO-M1 cells, Fluo-4 calcium, ACh EC80 antagonism; hits give low values; calcium response (max-min fluorescence) at 10 µM; hit rate 43% among 1,700; AID 677;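 active = calcium response below the same-plate mean of wells given acetylcholine alone at its 80%-effect dose, minus 3 SD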;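 also: raw fluorescence intensity difference in arbitrary instrument units and not normalized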
mGluR4 antag – mGluR4 (human) activity, M1 antagonist secondary assay; shares compounds with M1 antagonist; CHO-mGluR4 calcium flux, Fluo-4 fluorescence, glutamate EC80; hits give low values; fluorescence response (max-min) at 10 µM; hit rate 0.9% among 1,700; AID 678;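 active = fluorescence response below the plate's average for near-maximal glutamate wells, less 3 SD of those wells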;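 also: raw unnormalized fluorescence span taken in the window right after glutamate addition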
* = called active by the depositor; . = no result given. The list is not random: actives were taken first. Their share in the collection is about 11%.

SMILES | RORA act | SF-1 act | Htt clearance | D1 mod | M1 antagonist | M1 ag | M1 antag conf | mGluR4 antag
CC(C)COc1ccc(C(=O)CCN2CCCCC2)cc1 | -5 | -14 | 41 | 0.086 | -7* | -0.21 | 278* | 199
CCCCCc1c(C)nc(N2CCc3ccccc3C2)[nH]c1=O | -17 | -5 | . | -0.0073 | -0.4 | 0.55 | . | .
Cc1ccc(-n2c(C)cc(C(=O)CSc3nnnn3C)c2C)cc1 | 48 | 33 | 10 | . | -1.8* | -0.19 | 574 | 222
Nc1cc(N)nc(SCC(=O)Nc2ccc(Br)cc2Cl)n1 | 22 | 3 | . | 0.49 | 0.13 | -1.3 | . | .
CC(C)Cn1cc(C(=O)NCC2CCCO2)c2c3ccccc3n(C)c2c1=O (configuration not stated) | 16 | -7 | . | 0.42 | -5.9* | 1.6 | 577 | 212
Cc1ccccc1NC(=O)COC(=O)CN1C(=O)NC(C)(C)C1=O | . | . | 10 | . | . | . | . | .
Cn1c(C(=O)NC2CCCCC2)cc2sccc21 | -14 | -12 | . | -0.52 | -0.32 | -0.19 | . | .
O=C1CC(N2CCN(c3ccccc3Cl)CC2)C(=O)N1c1cccc(F)c1 (configuration not stated) | -28 | 4 | . | -1.1 | -1.7* | 0.54 | 650 | 229
O=C(CN1CCOCC1)NCC12CC3CC(CC(C3)C1)C2 | 3 | -2 | -8 | 1.5 | 0.68 | -0.27 | . | .
Cn1c(=O)n(CCOc2ccc(Cl)cc2Cl)c2ccccc21 | . | . | -38 | . | . | . | . | .
CCN(CC)c1ccc(C2C(C(=O)OCCOC(C)C)=C(C)NC3=C2C(=O)CCC3)cc1 (configuration not stated) | -9 | 5 | . | -0.56 | -11* | -0.059 | 144* | 236
O=S(=O)(Nc1ccc2c(c1)OCCO2)c1cccc2nsnc12 | -15 | -7 | . | -1.5 | -2.7* | 1.1 | 362* | 225
CC[N+](CC)(CC)C/C(N)=N/O | 2 | -2 | 14 | -0.36 | 0.1 | -0.92 | . | .
Nc1nc(N)nc(-c2ccccc2)n1 | 2 | 0 | . | 0.98 | 0.63 | -0.39 | . | .
Fc1cccc(Nc2nc3ccccc3n3nnnc23)c1 | . | . | -57 | . | . | . | . | .
Cn1c(CCN2CCCCC2)nc2cc(NC(=O)NC3CCCCC3)ccc21 | 10 | 4 | . | -1.5 | -4.7* | -0.33 | 263* | 228
COC(=O)c1cc2sccc2n1Cc1nc(-c2ccc(OC)cc2)oc1C | -20 | -20 | 25 | 0.95 | -2.6* | 0.23 | 508 | 232
CCn1c(CSc2ncccn2)nnc1SCC(=O)N1CCc2ccccc21 | -11 | -5 | . | 0.9 | -5.4* | -0.95 | 474 | 225
COCc1cc(C)nc(SCC(=O)Nc2cccc3cccnc23)c1C#N | 13 | 7 | 1 | 0.66 | -3.9* | 0.42 | 643 | 215
O=S1(=O)N=C(Nc2ccc(O)c(CN3CCCCC3)c2)c2ccccc21 | -4 | -14 | . | . | -0.0031 | 1.1 | . | .
COc1ccc2cc3cc(C(=O)NCCCN4CCOCC4)oc3nc2c1 | 4 | -8 | -74 | 0.21 | -0.86 | 0.00034 | . | .
CCCC(C)c1nnc(NC(=O)C2CCCO2)s1 (configuration not stated) | 17 | 11 | 18 | -0.64 | -3.5* | 0.73 | 198* | 246
O=S(=O)(Nc1nc2ccccc2[nH]1)c1ccccc1 | -38 | -10 | -60 | 0.061 | -5.1* | 0.01 | 394* | 246
Cc1cc(C)c(C#N)c(SCC2COc3ccccc3O2)n1 (configuration not stated) | -5 | -24 | 25 | 0.069 | 0.19 | -0.67 | . | .
C=CCn1c(SCc2ccccc2C#N)nnc1-c1cc(Br)ccc1O | 0 | 19 | 6 | -1.7 | -3.8* | 1.4 | 330* | 193
SMILES | RORA act | SF-1 act | Htt clearance | D1 mod | M1 antagonist | M1 ag | M1 antag conf | mGluR4 antag
O=C1CC(c2ccco2)Cc2nc(N3CCN(Cc4ccc5c(c4)OCO5)CC3)ncc21 (configuration not stated) | 0 | -7 | . | -1 | -1.9* | 0.0094 | 509* | 267
COC(=O)CSc1ncccc1-c1nc2ccccc2[nH]1 | 12 | -7 | -6 | -3.6 | -2.3* | -0.52 | 682 | 231
CCOC(=O)CNc1nnc(SCC(=O)OCC)[nH]c1=O | -2 | -6 | -38 | -0.05 | -0.36 | 0.49 | . | .
O=C(O)CCn1nnc(-c2cccs2)n1 | -10 | 0 | -72 | 0.1 | 0.11 | -0.32 | . | .
Cc1ccc(OCC(=O)Nc2ccc(N3CCCC3)cc2)cc1C | -3 | -19 | 38 | -1 | -3.6* | -0.93 | 527 | 243
COC(=O)c1cc(Br)ccc1-c1ccc(/C=N/n2nnnc2N)o1 | -18 | -16 | . | 1.5 | -5* | 1.8 | 450 | 206
COc1ccc2c(c1)c(C(=O)CN1CCN(C(=O)c3ccco3)CC1)c(C)n2C | -1 | -21 | 12 | 0.38 | 0.072 | 0.69 | . | .
Cn1c(SCC(=O)N2CCN(c3ccccc3)CC2)nnc1-c1cc2ccccc2o1 | -8 | 10 | 28 | -0.022 | 0.17 | 1 | . | .
CCOC(=O)CSc1nnc(CNC(=O)c2ccc(S(=O)(=O)N3CCCC3)cc2)n1C | -6 | -1 | 46 | -0.0031 | -1.2* | 1.3 | 426 | 204
O=C(CN(CCc1ccccc1)C(=O)CNS(=O)(=O)c1ccc(F)cc1)NCC1CCCO1 (configuration not stated) | 15 | -10 | -23 | -0.34 | -2.3* | 0.074 | 642 | 238
CC1CCCN(CCC(=O)c2ccc(Br)cc2)C1 (configuration not stated) | 6 | -6 | . | -0.38 | -4.5* | -0.38 | 500 | 215
CCN(CC)c1ccc(NC(=O)c2cnn(CC)c2)cc1 | . | . | -67 | . | . | . | . | .
CCOC(=O)c1nn(-c2ccccc2F)c(-c2ccccc2)c1C(=O)c1ccccc1 | . | . | 6 | . | . | . | . | .
CCN(CC)C(=O)c1csc(Nc2ccc(C)cc2)n1 | 19 | -1 | . | -0.064 | -0.041 | -0.51 | . | .
COc1nc(OC)nc(N2CCC(C(=O)NCc3ccco3)CC2)n1 | -21 | 13 | . | -1 | -0.62 | 0.24 | . | .
Cc1cc(C)n(-c2ccc(C(=O)OCC(=O)N(CC(C)C)C3CCS(=O)(=O)C3)cc2)n1 (configuration not stated) | 8 | 0 | 16 | 0.19 | -2.5* | -1.7 | 595 | 220
